Experimental data published in ChEMBL document CHEMBL4024748, “Development of Potent Type I Protein Arginine Methyltransferase (PRMT) Inhibitors of Leukemia Cell Proliferation” (J Med Chem, 2017).
Calls of active or inactive are those of the source. The rule behind the calls is not given here.

Assays:
[1] = molecular target: Protein arginine N-methyltransferase 3 (Homo sapiens, UniProt O60678); test: Inhibition of PRMT3 (unknown origin) incubated for 15 mins followed by substrate addition measured after 60 mins by AlphaLisa method
How it was run: (§1)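 AlphaLISA. Enzyme and substrate in 1x assay buffer, compound at 1% DMSO final. Enzyme preincubated with compound 15 min at room temperature, then substrate added. Reaction 60 min at room temperature, then bead mix added and incubated 60 min under subdued light before signal read.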

[2] = molecular target: Protein arginine N-methyltransferase 8 (Homo sapiens, UniProt Q9NR22); test: Inhibition of PRMT8 (unknown origin) incubated for 15 mins followed by substrate addition measured after 60 mins by AlphaLisa method
How it was run: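 AlphaLISA IC50 run. Compound dispensed to 1% DMSO final, enzyme in 1x assay buffer preincubated 15 min at room temperature. Substrate added and reacted 60 min at RT, then AlphaLISA bead mix added for 60 min at RT in subdued light. IC50 taken from the dose-response fit.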

[3] = molecular target: Histone-lysine N-methyltransferase EHMT2 (Homo sapiens) (UniProt Q96KQ7); test: Inhibition of G9a (unknown origin) at 50 uM incubated for 15 mins followed by substrate addition measured after 60 mins by AlphaLisa method; how it was run: as §1
[4] = molecular target: N-lysine methyltransferase SMYD2 (Homo sapiens) (UniProt Q9NRG4); test: Inhibition of SMYD2 (unknown origin) at 50 uM incubated for 15 mins followed by substrate addition measured after 240 mins by AlphaLisa method
How it was run: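 SMYD2 AlphaLISA at 50 and 100 µM compound, 1% DMSO final. Enzyme preincubated 15 min at RT, then substrate added and reacted 240 min at RT. Bead mix added and incubated 60 min at RT in subdued light before reading.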

[5] = molecular target: DNMT3A2/3L complex (Homo sapiens) (UniProt Q9Y6K1+Q9UJW3); test: Inhibition of DNMT3A/3L (unknown origin) at 100 uM incubated for 15 mins followed by substrate addition measured after 60 mins by radioisotope assay; assay type: protein-complex assay
[6] = molecular target: Histone-lysine N-methyltransferase EHMT2 (Homo sapiens) (UniProt Q96KQ7); test: Inhibition of G9a (unknown origin) at 100 uM incubated for 15 mins followed by substrate addition measured after 60 mins by AlphaLisa method; how it was run: as §1
[7] = molecular target: Histone-lysine N-methyltransferase PRDM9 (Homo sapiens) (UniProt Q9NQV7); test: Inhibition of PRDM9 (unknown origin) at 100 uM incubated for 15 mins followed by substrate addition measured after 60 mins by AlphaLisa method; how it was run: as §1
KOPN-8 = test: Cytotoxicity against human KOPN8 cells assessed as decrease in cell viability after 96 hrs by Cell-Titer Glo assay; assay type: functional, cell-based
How it was run: (§2)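 Cells kept at 37°C, 5% CO2, exposed to compound or DMSO control for 96 h. Viability read by CellTiter-Glo luminescence after 2 min shaking to lyse and 10 min at room temperature. Triplicate wells, normalised to control cells. For long-term growth, log-phase seeding densities; cells counted and replated to the starting density with fresh compound on days 4 and 8.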

KMS-11 = test: Cytotoxicity against human KMS11 cells assessed as decrease in cell viability after 96 hrs by Cell-Titer Glo assay; assay type: functional, cell-based; how it was run: as §2
RCH-ACV = test: Cytotoxicity against human RCH-ACV cells assessed as decrease in cell viability after 96 hrs by Cell-Titer Glo assay; assay type: functional, cell-based; how it was run: as §2
U-937 = test: Cytotoxicity against human U937 cells assessed as decrease in cell viability after 96 hrs by Cell-Titer Glo assay; assay type: functional, cell-based; how it was run: as §2
[8] = Cytotoxicity against human HUV-EC-C cells assessed as decrease in cell viability at 6.25 to 25 uM after 96 hrs by Cell-Titer Glo assay; assay type: cell-based
How it was run: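 Normal HUV-EC-C, MRC-5 and RCTEC cells at 37°C, 5% CO2, given compound or DMSO control for 96 h. Viability by CellTiter-Glo luminescence after 2 min shaking and 10 min at room temperature. Triplicate wells, normalised to control cells.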

MV4-11 [9] = test: Antiproliferative activity against human MV4-11 cells assessed as decrease in cell viability measured at day 4 by Cell-Titer Glo assay; assay type: functional, cell-based; settings: MV4-11, 96 h; how it was run: as §2
MV4-11 [10] = test: Cell cycle arrest in human MV4-11 cells assessed as accumulation at G1 phase after 72 hrs by propidium iodide staining-based flow cytometry; assay type: functional
How it was run: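 MV4-11 cells in 6-well plates with compound or DMSO control, harvested at 72 h. Fixed overnight in 70% ethanol at 4°C, washed with PBS, stained 30 min at room temperature with propidium iodide/RNase buffer, analysed by flow cytometry. Mean ± SD of three replicates.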

MV4-11 [11] = test: Downregulation of HOXA10 mRNA levels in human MV4-11 cells by qRT-PCR analysis; assay type: functional, cell-based
How it was run: (§3)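 MV4-11 cells treated with compound. mRNA measured by SYBR Green qRT-PCR with B2M as internal control. Fold change from ΔΔCt. Samples run in triplicate, mean ± SD.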

MV4-11 [12] = test: Downregulation of MEIS1 mRNA levels in human MV4-11 cells by qRT-PCR analysis; assay type: functional, cell-based; how it was run: as §3
[13] = molecular target: Protein arginine N-methyltransferase 1 (Homo sapiens) (UniProt Q99873); test: Inhibition of PRMT1 in human MV411 cells assessed as reduction in H4R3me2a levels after 48 hrs by Western blot analysis; assay type: cell-based
How it was run: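 MV4-11 cells treated with compound for 48 h. ADMA, SDMA and H4R3me2a read by western blot. Blots blocked in 5% nonfat milk in PBST, primary antibodies overnight at 4°C, HRP anti-rabbit secondary at 1:10000 for 1 h.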

Histone-lysine N-methyltransferase EHMT2 (Homo sapiens), sequence (Q96KQ7 whole entry): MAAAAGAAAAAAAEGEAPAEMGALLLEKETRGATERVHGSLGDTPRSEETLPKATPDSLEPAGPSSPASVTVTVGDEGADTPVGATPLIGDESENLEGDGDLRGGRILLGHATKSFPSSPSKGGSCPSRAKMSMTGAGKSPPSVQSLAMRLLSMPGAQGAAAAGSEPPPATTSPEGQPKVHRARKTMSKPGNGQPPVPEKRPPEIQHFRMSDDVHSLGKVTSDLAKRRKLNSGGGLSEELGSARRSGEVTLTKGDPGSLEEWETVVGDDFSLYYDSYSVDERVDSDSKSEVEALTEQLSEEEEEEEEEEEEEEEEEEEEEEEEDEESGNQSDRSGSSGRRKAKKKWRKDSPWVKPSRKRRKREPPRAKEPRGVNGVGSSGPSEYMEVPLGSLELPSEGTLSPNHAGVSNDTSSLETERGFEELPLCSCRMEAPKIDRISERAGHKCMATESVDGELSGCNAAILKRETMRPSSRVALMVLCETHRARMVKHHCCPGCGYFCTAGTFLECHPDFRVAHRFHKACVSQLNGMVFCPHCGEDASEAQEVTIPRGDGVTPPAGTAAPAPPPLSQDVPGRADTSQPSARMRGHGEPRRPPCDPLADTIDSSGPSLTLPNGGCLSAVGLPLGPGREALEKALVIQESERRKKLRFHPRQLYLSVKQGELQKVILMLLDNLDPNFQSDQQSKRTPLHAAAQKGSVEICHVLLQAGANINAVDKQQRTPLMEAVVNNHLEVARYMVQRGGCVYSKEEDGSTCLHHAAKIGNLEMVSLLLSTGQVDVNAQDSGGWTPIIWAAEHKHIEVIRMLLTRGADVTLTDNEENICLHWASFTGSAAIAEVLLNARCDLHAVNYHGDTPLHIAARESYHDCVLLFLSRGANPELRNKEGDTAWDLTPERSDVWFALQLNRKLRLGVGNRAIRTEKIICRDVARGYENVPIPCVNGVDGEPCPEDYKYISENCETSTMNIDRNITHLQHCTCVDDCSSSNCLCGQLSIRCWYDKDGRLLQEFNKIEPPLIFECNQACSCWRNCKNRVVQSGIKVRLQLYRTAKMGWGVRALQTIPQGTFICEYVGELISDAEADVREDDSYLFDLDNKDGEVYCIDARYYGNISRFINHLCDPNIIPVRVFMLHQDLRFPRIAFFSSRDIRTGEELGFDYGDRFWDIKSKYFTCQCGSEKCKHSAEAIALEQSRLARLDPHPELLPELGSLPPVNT
Protein arginine N-methyltransferase 1 (Homo sapiens), sequence (Q99873 whole entry, looked up): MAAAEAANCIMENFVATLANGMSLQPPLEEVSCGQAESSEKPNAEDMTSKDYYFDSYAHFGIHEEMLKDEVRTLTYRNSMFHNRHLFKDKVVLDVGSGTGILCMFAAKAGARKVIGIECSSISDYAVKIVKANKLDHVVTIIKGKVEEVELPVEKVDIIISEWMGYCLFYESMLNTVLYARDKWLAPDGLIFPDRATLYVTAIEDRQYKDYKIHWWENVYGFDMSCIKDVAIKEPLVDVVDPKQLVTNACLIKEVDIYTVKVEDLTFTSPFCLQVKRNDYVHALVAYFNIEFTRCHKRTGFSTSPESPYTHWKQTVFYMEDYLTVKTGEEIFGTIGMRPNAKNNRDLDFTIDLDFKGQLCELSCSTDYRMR
N-lysine methyltransferase SMYD2 (Homo sapiens), sequence (Q9NRG4 whole entry): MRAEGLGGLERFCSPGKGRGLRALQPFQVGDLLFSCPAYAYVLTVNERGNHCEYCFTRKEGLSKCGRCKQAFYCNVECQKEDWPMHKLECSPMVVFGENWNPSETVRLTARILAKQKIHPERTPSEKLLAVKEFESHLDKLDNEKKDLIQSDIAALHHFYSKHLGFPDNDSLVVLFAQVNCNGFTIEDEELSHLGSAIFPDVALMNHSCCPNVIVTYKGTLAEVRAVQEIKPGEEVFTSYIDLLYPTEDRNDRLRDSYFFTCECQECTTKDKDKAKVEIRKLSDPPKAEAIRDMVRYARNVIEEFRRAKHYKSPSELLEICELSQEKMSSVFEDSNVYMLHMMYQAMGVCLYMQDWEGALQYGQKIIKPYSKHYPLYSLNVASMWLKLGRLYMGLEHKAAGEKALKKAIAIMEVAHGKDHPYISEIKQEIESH
DNMT3A2/3L complex (Homo sapiens), sequence (Q9UJW3 whole entry, looked up): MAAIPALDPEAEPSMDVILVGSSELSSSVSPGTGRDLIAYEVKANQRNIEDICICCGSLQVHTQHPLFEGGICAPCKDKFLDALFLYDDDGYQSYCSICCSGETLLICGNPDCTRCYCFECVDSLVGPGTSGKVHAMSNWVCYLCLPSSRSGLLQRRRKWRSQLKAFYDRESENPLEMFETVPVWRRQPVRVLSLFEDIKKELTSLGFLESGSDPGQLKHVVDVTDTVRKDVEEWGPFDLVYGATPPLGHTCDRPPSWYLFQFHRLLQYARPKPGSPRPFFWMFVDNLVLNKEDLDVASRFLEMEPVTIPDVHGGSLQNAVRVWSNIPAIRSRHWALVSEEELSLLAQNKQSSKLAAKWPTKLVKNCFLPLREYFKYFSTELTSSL
DNMT3A2/3L complex (Homo sapiens), sequence (Q9Y6K1 whole entry, looked up): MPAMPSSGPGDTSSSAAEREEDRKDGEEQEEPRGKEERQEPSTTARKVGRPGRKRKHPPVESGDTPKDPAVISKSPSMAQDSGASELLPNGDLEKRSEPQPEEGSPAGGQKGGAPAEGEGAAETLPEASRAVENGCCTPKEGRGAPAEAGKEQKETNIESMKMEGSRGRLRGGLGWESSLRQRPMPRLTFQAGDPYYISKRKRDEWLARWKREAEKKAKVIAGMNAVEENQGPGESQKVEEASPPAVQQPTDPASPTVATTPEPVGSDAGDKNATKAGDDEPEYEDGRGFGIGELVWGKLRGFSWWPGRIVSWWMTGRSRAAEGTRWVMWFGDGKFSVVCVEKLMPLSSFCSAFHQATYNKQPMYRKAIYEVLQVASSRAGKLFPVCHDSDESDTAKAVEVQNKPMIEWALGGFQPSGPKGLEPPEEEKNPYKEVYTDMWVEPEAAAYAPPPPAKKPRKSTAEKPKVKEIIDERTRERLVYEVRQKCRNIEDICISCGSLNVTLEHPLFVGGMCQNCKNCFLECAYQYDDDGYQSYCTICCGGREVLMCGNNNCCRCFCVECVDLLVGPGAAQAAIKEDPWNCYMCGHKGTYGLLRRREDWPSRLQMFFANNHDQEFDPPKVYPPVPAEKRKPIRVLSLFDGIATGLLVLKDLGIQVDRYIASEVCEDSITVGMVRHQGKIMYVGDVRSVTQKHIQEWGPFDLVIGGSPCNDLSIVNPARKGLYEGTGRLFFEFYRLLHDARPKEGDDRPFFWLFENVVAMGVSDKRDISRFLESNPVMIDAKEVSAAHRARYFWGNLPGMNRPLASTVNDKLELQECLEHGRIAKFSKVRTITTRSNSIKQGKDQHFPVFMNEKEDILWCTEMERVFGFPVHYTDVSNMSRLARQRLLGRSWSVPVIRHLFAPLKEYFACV
Histone-lysine N-methyltransferase PRDM9 (Homo sapiens), sequence (Q9NQV7 whole entry): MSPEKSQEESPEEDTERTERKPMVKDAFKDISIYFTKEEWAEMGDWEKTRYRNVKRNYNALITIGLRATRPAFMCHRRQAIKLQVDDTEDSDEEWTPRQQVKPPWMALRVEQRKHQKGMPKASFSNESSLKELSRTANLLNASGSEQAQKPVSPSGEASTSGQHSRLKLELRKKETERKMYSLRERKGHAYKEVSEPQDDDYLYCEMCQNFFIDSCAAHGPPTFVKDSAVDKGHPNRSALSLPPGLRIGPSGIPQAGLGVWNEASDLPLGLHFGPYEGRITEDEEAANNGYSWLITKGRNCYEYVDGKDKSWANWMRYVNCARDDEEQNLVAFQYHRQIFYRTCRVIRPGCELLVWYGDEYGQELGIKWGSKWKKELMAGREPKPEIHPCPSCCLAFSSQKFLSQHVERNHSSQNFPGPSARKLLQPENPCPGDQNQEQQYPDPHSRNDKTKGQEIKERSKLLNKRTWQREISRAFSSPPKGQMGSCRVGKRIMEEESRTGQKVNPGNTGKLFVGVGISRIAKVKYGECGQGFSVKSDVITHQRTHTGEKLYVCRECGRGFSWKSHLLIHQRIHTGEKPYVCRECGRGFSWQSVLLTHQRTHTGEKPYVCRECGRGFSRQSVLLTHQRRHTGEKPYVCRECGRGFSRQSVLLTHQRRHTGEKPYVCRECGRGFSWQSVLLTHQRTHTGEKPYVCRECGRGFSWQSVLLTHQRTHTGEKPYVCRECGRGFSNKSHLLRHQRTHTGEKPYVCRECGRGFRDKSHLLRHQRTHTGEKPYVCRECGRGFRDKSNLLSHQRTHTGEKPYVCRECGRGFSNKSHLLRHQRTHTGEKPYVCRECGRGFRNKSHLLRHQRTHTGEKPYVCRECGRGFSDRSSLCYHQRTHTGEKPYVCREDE
Protein arginine N-methyltransferase 8, sequence (Q9NR22 whole entry): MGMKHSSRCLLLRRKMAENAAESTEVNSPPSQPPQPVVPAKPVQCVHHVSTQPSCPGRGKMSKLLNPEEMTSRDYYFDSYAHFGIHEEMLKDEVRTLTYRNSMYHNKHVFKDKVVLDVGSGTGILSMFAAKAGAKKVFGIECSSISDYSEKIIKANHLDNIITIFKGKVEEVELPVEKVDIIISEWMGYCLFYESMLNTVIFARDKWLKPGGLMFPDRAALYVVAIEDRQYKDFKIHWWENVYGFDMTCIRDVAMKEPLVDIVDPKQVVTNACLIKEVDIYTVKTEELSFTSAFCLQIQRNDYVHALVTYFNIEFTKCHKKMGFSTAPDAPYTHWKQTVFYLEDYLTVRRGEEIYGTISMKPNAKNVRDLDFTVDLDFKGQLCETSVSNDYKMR

CN(CCN)Cc1ccccc1Sc1ccccc1Cl
IC50 [1]: 22 nM | IC50 [2]: 1.1 nM | inhibition [3]: Active | inhibition [4]: Active | inhibition [5]: Active | inhibition [6]: Active | inhibition [7]: Active | Activity (KOPN-8): Dose-dependent effect | Activity (KMS-11): Dose-dependent effect | Activity (RCH-ACV): Dose-dependent effect | Activity (U-937): Dose-dependent effect | Activity [8]: Non-Toxic | IC50 (MV4-11 [9]): 4550 nM | Activity (MV4-11 [10]): Dose-dependent effect | Activity (MV4-11 [11]): Dose-dependent effect | Activity (MV4-11 [12]): Dose-dependent effect | inhibition [13]: Dose-dependent effect
